In brackets after ≈: the same amount, converted by molar mass. Activity calls are given as the source filed them. The calls are words filed in the database; no cut-off is given here.
Legend:
[1] = tested on: MCF7; test: Antimitotic activity in human MCF7mp53 cells assessed as induction of mitotic arrest at 50 ug/mL after 20 hrs; format: functional, cell-based
Procedure, shortened: (§1)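 MCF-7mp53 cells in 96-well plates, treated in triplicate with compound at 1-50 μg/mL for 20 h at 37 °C. Plates spun 50g, 2 min, to keep mitotic cells attached. Cells fixed/permeabilized (3.7% formaldehyde, 0.1% Triton X-100 in TBS), blocked with 1% BSA. Mitotic cells stained with TG-3 antibody plus fluorescent secondary, nuclei with Hoechst 33342. High-content imaging gave percentage of cells in mitosis.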

[2] = tested on: MCF7; test: Antimitotic activity in human MCF7mp53 cells assessed as cells arrested at mitotic stage at optimal concentration after 20 hrs; format: functional; procedure, shortened: as §1
[3] = tested on: MCF7; test: Antimitotic activity in human MCF7mp53 cells assessed as induction of mitotic arrest after 20 hrs; format: functional, cell-based; details: MCF7, 20 h; procedure, shortened: as §1

COc1c(C)cc(Cc2c3nc(N)nc-3ccn(C)c2=O)cc1C
Activity [1]: inactive

CNc1nc2ccn(C)c(=O)c(C(O)c3cc(C)c(OC)c(C)c3)c-2n1 (stereo unspecified)
Activity [1]: inactive

CNc1nc2ccn(C)c(=O)c(Cc3ccc(OC)cc3)c-2n1 [DESBROMOCERATAMINE A]
Activity [2]: 23%
IC50 [3]: > 50 µg/mL

COc1c(C)cc(/C=C2/C(=O)N(C)C=Cc3nc(N(C)C(=O)C(F)(F)F)n(C)c32)cc1C
Activity [1]: inactive

CNc1nc2ccn(C)c(=O)c(Cc3cc(C)c(OC)c(C)c3)c-2n1
Activity [2]: 67%
IC50 [3]: 3.5 µg/mL (≈ 10.3 µM)

CNc1nc2ccn(C)c(=O)c(Cc3cc(Br)c(OC)c(Br)c3)c-2n1 [CERATAMINE A]
Activity [2]: 54%
IC50 [3]: 5 µg/mL (≈ 10.7 µM)

COc1c(C)cc(Cc2c3nc(N(C)C)nc-3ccn(C)c2=O)cc1C
Activity [2]: 82%
IC50 [3]: 3 µg/mL (≈ 8.51 µM)

— ChEMBL document CHEMBL1275365, “Synthetic analogues of the microtubule-stabilizing sponge alkaloid ceratamine A are more active than the natural product” (J Med Chem, 2010)
